Test results reported in ChEMBL document CHEMBL4002602, “Design, Synthesis of Novel, Potent, Selective, Orally Bioavailable Adenosine A2A Receptor Antagonists and Their Biological Evaluation” (J Med Chem, 2017).
The source made the active and inactive calls. The rule behind the calls is not given here.

Assays:
[1] = target: T1, Adenosine receptor A3 (Homo sapiens) (UniProt P0DMS8); experiment: Displacement of [3H]-HEMADO from human adenosine A3 receptor expressed in HEK293 cell membranes at 1 uM measured after 90 mins relative to control
T1 sequence (whole entry): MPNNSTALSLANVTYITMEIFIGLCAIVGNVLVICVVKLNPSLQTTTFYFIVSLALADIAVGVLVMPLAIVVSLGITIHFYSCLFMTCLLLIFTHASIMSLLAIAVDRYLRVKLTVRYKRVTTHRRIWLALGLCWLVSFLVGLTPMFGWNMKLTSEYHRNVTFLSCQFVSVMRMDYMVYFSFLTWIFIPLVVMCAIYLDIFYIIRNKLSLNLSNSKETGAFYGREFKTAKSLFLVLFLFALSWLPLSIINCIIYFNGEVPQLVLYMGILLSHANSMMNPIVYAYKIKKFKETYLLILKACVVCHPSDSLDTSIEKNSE

[2] = target: T2, Adenosine receptor A1 (Homo sapiens) (UniProt P30542); experiment: Displacement of [3H]-DPCPX from human adenosine A1 receptor expressed in HEK293 cell membranes at 1 uM measured after 90 mins relative to control
T2 sequence (whole entry): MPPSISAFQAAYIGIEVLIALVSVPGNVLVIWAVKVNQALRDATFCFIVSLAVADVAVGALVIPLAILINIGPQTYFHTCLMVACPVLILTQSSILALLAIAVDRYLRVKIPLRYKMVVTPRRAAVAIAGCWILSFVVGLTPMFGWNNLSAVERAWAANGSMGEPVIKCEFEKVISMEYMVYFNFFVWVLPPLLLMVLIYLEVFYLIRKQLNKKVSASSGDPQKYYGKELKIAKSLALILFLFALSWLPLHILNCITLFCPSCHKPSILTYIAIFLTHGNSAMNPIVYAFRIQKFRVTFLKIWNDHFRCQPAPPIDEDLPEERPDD

Adenosine receptor A2a [3] = target: T3, Adenosine receptor A2a (Homo sapiens, UniProt P29274); experiment: Displacement of [3H]ZM241385 from human adenosine A2A receptor expressed in HEK293 cell membranes measured after 90 mins
Summary of the method: (§1)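 Competition binding on membranes from HEK-293 cells overexpressing human A1, A2A, A2B or A3, washed with ADA. Radioligands: [3H]-DPCPX 1 nM (A1), [3H]ZM241385 1 nM (A2A), [3H]-MRS-1754 1.6 nM (A2B), [3H]-HEMADO 2 nM (A3). Buffer was 50 mM Tris with EDTA and ADA; MgCl2 10 mM for A2A/A3; A2B at pH 6.5 with 5 mM MgCl2. Incubation 90 min at room temperature, then filtration. Nonspecific binding defined by NECA 100 μM. Ki values: mean of two experiments, triplicate points.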

Liver [4] = experiment: Metabolic stability in human liver microsomes assessed as metabolic rate at 1 uM preincubated for 5 mins followed by addition of NADPH measured after 3 to 30 mins by LC-MS/MS analysis; assay type: ADME, microsome
Liver [5] = experiment: Metabolic stability in rat liver microsomes assessed as metabolic rate at 1 uM preincubated for 5 mins followed by addition of NADPH measured after 3 to 30 mins by LC-MS/MS analysis; assay type: ADME, microsome
[6] = target: T4, Adenosine receptor A2b (Homo sapiens) (UniProt P29275); experiment: Displacement of [3H]-MRS-1754 from human adenosine A2B receptor expressed in HEK293 cell membranes at 1 uM measured after 90 mins relative to control
T4 sequence (whole entry): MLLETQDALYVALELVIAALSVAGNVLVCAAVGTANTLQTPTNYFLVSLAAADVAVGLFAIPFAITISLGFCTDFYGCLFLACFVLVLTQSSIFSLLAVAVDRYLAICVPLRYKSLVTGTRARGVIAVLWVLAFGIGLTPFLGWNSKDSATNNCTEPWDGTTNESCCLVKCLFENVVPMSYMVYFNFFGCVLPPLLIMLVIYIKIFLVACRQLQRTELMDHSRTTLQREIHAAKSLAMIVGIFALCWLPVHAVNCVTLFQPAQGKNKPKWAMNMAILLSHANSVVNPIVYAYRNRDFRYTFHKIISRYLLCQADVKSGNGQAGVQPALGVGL

Adenosine receptor A2a [7] = target: T3, Adenosine receptor A2a; experiment: Antagonist activity at human adenosine A2A receptor expressed in HEK293 cell membranes assessed as decrease in CGS-21680-induced cAMP level pretreated for 15 mins followed by agonist addition for 30 mins
Adenosine receptor A1 [8] = target: T5, Adenosine receptor A1 (Homo sapiens, UniProt P30542); experiment: Antagonist activity at human adenosine A1 receptor expressed in HEK293 cell membranes assessed as decrease in CPA/forskolin-induced cAMP level pretreated for 15 mins followed by agonist addition for 15 mins and subsequent forskolin stimulation measured after 30 mins; assay type: functional, cell-based
T5 sequence (P30542 whole entry): T2 sequence (whole entry)
Summary of the method: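 HTRF cAMP assay in overnight-seeded HEK cells expressing human A1, A2A or A2B, pretreated with ADA 1 U/ml for 90 min at 37 °C. Cells were given compound at increasing concentrations for 15 min, then agonist at room temperature in incomplete DMEM with ADA: CPA 1 nM, 15 min (A1); CGS-21680 10 nM, 30 min (A2A); NECA 70 nM, 15 min (A2B). Rolipram 20 μM for A1 and A2A; forskolin 30 min for A1 only. 12 concentrations, triplicates; IC50/Ki by curve fitting.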

Adenosine receptor A2b [9] = target: T6, Adenosine receptor A2b (Homo sapiens, UniProt P29275); experiment: Displacement of [3H]-MRS-1754 from human adenosine A2B receptor expressed in HEK293 cell membranes measured after 90 mins
T6 sequence (P29275 whole entry): T4 sequence (whole entry)

Adenosine receptor A1 [10] = target: T5, Adenosine receptor A1; experiment: Displacement of [3H]-DPCPX from human adenosine A1 receptor expressed in HEK293 cell membranes measured after 90 mins; summary of the method: as §1
[11] = target: T1, Adenosine receptor A3 (Homo sapiens); experiment: Displacement of [3H]-HEMADO from human adenosine A3 receptor expressed in HEK293 cell membranes at 30 uM measured after 90 mins
Adenosine receptor A2b [12] = target: T6, Adenosine receptor A2b; experiment: Antagonist activity at human adenosine A2B receptor expressed in HEK293 cell membranes assessed as decrease in NECA/forskolin-induced cAMP level pretreated for 15 mins followed by agonist addition for 15 mins and subsequent forskolin stimulation measured after 30 mins; assay type: functional, cell-based

T3 sequence (P29274 whole entry): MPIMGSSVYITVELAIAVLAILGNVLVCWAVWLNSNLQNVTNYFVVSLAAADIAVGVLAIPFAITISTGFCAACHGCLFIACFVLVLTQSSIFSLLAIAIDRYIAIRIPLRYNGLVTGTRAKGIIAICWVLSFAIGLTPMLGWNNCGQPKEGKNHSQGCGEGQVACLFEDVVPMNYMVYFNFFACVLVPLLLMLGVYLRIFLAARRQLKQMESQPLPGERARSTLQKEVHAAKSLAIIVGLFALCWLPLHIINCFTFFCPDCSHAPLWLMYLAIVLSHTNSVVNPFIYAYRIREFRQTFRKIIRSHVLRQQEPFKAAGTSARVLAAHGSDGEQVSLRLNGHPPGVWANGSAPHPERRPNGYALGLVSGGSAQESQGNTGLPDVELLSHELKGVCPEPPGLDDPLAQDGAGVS

| SMILES | inhibition [1] [%] | inhibition [2] [%] | Ki (Adenosine receptor A2a [3]) [nM] | Drug metabolism (Liver [4]) [nmol/min/mg] | Drug metabolism (Liver [5]) [nmol/min/mg] | inhibition [6] [%] | Ki (Adenosine receptor A2a [7]) [nM] | other results |
| --- | --- | --- | --- | --- | --- | --- | --- | --- |
| COc1cnc(N2CCOCC2)c2sc(NC(=O)C(C)(C)Oc3c(F)cccc3F)nc12 | 48 | 33 | 15 | 0.11 | 0.05 | 42 | 26.5 |  |
| COc1ccc(N2CCOCC2)c2sc(NC(=O)C3(C)CCC(O)CC3)nc12 (stereo not given) |  |  | 5.9 |  |  |  | 1.1 | Ki (Adenosine receptor A1 [8]): 41.8 nM; Ki (Adenosine receptor A2b [9]): 23 nM; Ki (Adenosine receptor A1 [10]): 90 nM; Activity [11]: inactive; Ki (Adenosine receptor A2b [12]): 1000 nM |
| COc1cccc(OC(C)(C)C(=O)Nc2nc3c(OC)cnc(N4CCOCC4)c3s2)c1 |  |  | 42 |  |  |  |  |  |
| COc1ccc(N2CCOCC2)c2sc(NC(=O)C(C)(C)Oc3ccc(C(C)(C)C)cc3)nc12 |  |  | 500 |  |  |  |  |  |
| COc1cnc(N2CCOCC2)c2sc(NC(=O)C(C)(C)Oc3ccc(Cl)cc3)nc12 |  |  | 29 |  |  |  |  |  |
| COc1ccc(N2CCOCC2)c2sc(NC(=O)C(C)(C)Oc3ccc4c(c3)OCO4)nc12 | 29 | 0 | 17 |  | 0.05 | 0 | 2.1 |  |
| COc1cnc(N2CCOCC2)c2sc(NC(=O)C(C)(C)Oc3cccc(F)c3)nc12 | 94 | 90 | 14 | < 0.04 | < 0.02 | 42 | 4.7 |  |
| CCC1(O)CCC(C)(C(=O)Nc2nc3c(OC)ccc(N4CCOCC4)c3s2)CC1 (stereo not given) |  |  | 25 |  |  |  |  |  |
| COc1cnc(N2CCOCC2)c2sc(NC(=O)C(C)(C)Oc3ccc(C)cc3)nc12 |  |  | 55 |  |  |  |  |  |
| COc1cnc(N2CCOCC2)c2sc(NC(=O)C(C)(C)Oc3ccc4c(c3)OCO4)nc12 |  |  | 42 |  |  |  |  |  |
| COc1ccc(N2CCOCC2)c2sc(NC(=O)C(C)(C)Oc3cccc(F)c3)nc12 | 20 | 52 | 2.8 | 0.08 | 0.1 | 36 | 0.95 |  |
| COc1ccc(N2CCOCC2)c2sc(NC(=O)C(C)(C)Oc3ccc(Cl)cc3)nc12 |  |  | 51 |  |  |  |  |  |
| COc1ccc(N2CCOCC2)c2sc(NC(=O)C(C)(C)Oc3ccc(F)cc3F)nc12 | 21 | 33 | 7 | 0.11 | 0.07 | 0 | 2.6 |  |
| COc1ccc(N2CCOCC2)c2sc(NC(=O)C(C)(C)Oc3ccc(C(F)(F)F)cc3)nc12 |  |  | 76 |  |  |  |  |  |
| COc1cnc(N2CCOCC2)c2sc(NC(=O)C(C)(C)Oc3ccccc3F)nc12 |  |  | 21 |  |  |  |  |  |
| COc1cnc(N2CCOCC2)c2sc(NC(=O)C(C)(C)Oc3ccc(F)cc3F)nc12 | 47 | 39 | 13 | < 0.03 | < 0.01 | 11 | 13.5 |  |
| COc1ccc(N2CCOCC2)c2sc(NC(=O)C(C)(C)Oc3ccc(C#N)cc3)nc12 |  |  | 58 |  |  |  |  |  |
| COc1cnc(N2CCOCC2)c2sc(NC(=O)C(C)(C)Oc3cccc(C(F)(F)F)c3)nc12 |  |  | 24 |  |  |  |  |  |
| COc1ccc(N2CCOCC2)c2sc(NC(=O)C(C)(C)Oc3ccc(C)cc3)nc12 | 5 | 7 | 5.4 | 0.09 | 0.1 | 14 | 8.3 |  |
| COc1ccc(OC(C)(C)C(=O)Nc2nc3c(OC)ccc(N4CCOCC4)c3s2)cc1OC | 0 | 0 | 19 | 0.06 | 0.11 | 25 | 1.8 |  |
| COc1ccc(N2CCOCC2)c2sc(NC(=O)C3(C)CCC(O)(C(C)C)CC3)nc12 (stereo not given) |  |  | 17 |  |  |  | 2.1 |  |
| COc1cnc(N2CCOCC2)c2sc(NC(=O)C(C)(C)Oc3ccc(F)c(F)c3)nc12 | 47 | 50 | 12 | 0.05 | 0.03 | 42 | 24 |  |
| COCCOc1cccc(OC(C)(C)C(=O)Nc2nc3c(OC)ccc(N4CCOCC4)c3s2)c1 | 20 | 34 | 22 |  |  | 38 |  |  |
| COc1ccc(N2CCOCC2)c2sc(NC(=O)C(C)(C)Oc3c(F)cccc3F)nc12 | 10 | 37 | 8 | 0.16 | 0.09 | 19 | 1 |  |
| COCCOc1cccc(OC(C)(C)C(=O)Nc2nc3c(OC)cnc(N4CCOCC4)c3s2)c1 | 41 | 38 | 14 | 0.1 | 0.05 | 23 | 28 |  |
